ChEMBL document CHEMBL1649446, “Comparative antipneumococcal activities of sulopenem and other drugs” (2009)

Columns and labels:
Assay type in all cases: functional
Streptococcus pneumoniae [1] = test: Antimicrobial activity against Streptococcus pneumoniae isolate 2688 by agar dilution method
Summary of the method: (§1)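 Agar dilution MIC on Mueller-Hinton agar with 5% sheep blood, inocula 10^4 CFU/spot; amoxicillin-clavulanate combined 1:2; S. pneumoniae ATCC 49619 quality control each run.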

Streptococcus pneumoniae [2] = test: Antimicrobial activity against Streptococcus pneumoniae 1 by time-kill analysis
Summary of the method: (§2)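 Time-kill in cation-adjusted Mueller-Hinton broth with 5% lysed horse blood; inocula 5 × 105 to 5 × 10^6 CFU/ml; drugs at MIC, 2× and 4× MIC; 35°C shaking water bath; viable counts at 0, 3, 6, 12 and 24 h. Bactericidal if ≥3 log10 CFU/ml (99.9%) reduction from original inoculum; 90% and 99% killing also scored.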

Streptococcus pneumoniae [3] = test: Antimicrobial activity against Streptococcus pneumoniae 3 by time-kill analysis
Summary of the method: (§3)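 Time-kill in cation-adjusted Mueller-Hinton broth with 5% lysed horse blood; inocula 5 × 105 to 5 × 10^6 CFU/ml; drugs at MIC, 2× and 4× MIC; 35°C shaking water bath; viable counts at 0, 3, 6, 12, 24 h. Bactericidal = ≥3 log10 CFU/ml (99.9%) drop from original inoculum; 90%/99%/99.9% killing scored per strain.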

Streptococcus pneumoniae [4] = test: Antimicrobial activity against Streptococcus pneumoniae isolate 3791 by agar dilution method; summary of the method: as §1
Streptococcus pneumoniae [5] = test: Antimicrobial activity against Streptococcus pneumoniae isolate 3587 by agar dilution method
Streptococcus pneumoniae [6] = test: Antimicrobial activity against Streptococcus pneumoniae isolate 33 by agar dilution method; summary of the method: as §1
Streptococcus pneumoniae [7] = test: Antimicrobial activity against Streptococcus pneumoniae isolate 1384 by agar dilution method; summary of the method: as §1
Streptococcus pneumoniae [8] = test: Antimicrobial activity against Streptococcus pneumoniae isolate 1147 by agar dilution method; summary of the method: as §1
Streptococcus pneumoniae [9] = test: Antimicrobial activity against Streptococcus pneumoniae isolate 4747 by agar dilution method; summary of the method: as §1
Streptococcus pneumoniae [10] = test: Antimicrobial activity against Streptococcus pneumoniae isolate 3282 by agar dilution method
Streptococcus pneumoniae [11] = test: Antimicrobial activity against Streptococcus pneumoniae isolate 2617 by agar dilution method; summary of the method: as §1
Streptococcus pneumoniae [12] = test: Antimicrobial activity against penicillin-intermediate Streptococcus pneumoniae by agar dilution method
Streptococcus pneumoniae [13] = test: Antimicrobial activity against Streptococcus pneumoniae isolate 24 by agar dilution method
Streptococcus pneumoniae [14] = test: Antimicrobial activity against Streptococcus pneumoniae isolate 2880 by agar dilution method; summary of the method: as §1
Streptococcus pneumoniae [15] = test: Antimicrobial activity against Streptococcus pneumoniae 8 by time-kill analysis; summary of the method: as §3
Streptococcus pneumoniae [16] = test: Antimicrobial activity against Streptococcus pneumoniae isolate 4755 by agar dilution method; summary of the method: as §1
Streptococcus pneumoniae [17] = test: Antimicrobial activity against Streptococcus pneumoniae isolate 3346 by agar dilution method
Streptococcus pneumoniae [18] = test: Antimicrobial activity against Streptococcus pneumoniae isolate 1146 by agar dilution method; summary of the method: as §1
Streptococcus pneumoniae [19] = test: Antimicrobial activity against Streptococcus pneumoniae isolate 3260 by agar dilution method
Streptococcus pneumoniae [20] = test: Antimicrobial activity against Streptococcus pneumoniae isolate 3681 by agar dilution method; summary of the method: as §1
Streptococcus pneumoniae [21] = test: Antimicrobial activity against Streptococcus pneumoniae isolate 1394 by agar dilution method
Streptococcus pneumoniae [22] = test: Antimicrobial activity against Streptococcus pneumoniae isolate 1397 by agar dilution method; summary of the method: as §1
Streptococcus pneumoniae [23] = test: Antimicrobial activity against Streptococcus pneumoniae isolate 3412 by agar dilution method; summary of the method: as §1
Streptococcus pneumoniae [24] = test: Antimicrobial activity against penicillin-susceptible Streptococcus pneumoniae by agar dilution method
Streptococcus pneumoniae [25] = test: Antimicrobial activity against Streptococcus pneumoniae isolate 3263 by agar dilution method
Streptococcus pneumoniae [26] = test: Antimicrobial activity against Streptococcus pneumoniae isolate 2874 by agar dilution method; summary of the method: as §1
Streptococcus pneumoniae [27] = test: Antimicrobial activity against Streptococcus pneumoniae isolate 3458 by agar dilution method
Streptococcus pneumoniae [28] = test: Antimicrobial activity against Streptococcus pneumoniae isolate 1424 by agar dilution method; summary of the method: as §1
Streptococcus pneumoniae [29] = test: Antimicrobial activity against Streptococcus pneumoniae 7 by time-kill analysis; summary of the method: as §3
Streptococcus pneumoniae [30] = test: Antimicrobial activity against Streptococcus pneumoniae isolate 3275 by agar dilution method; summary of the method: as §1
Streptococcus pneumoniae [31] = test: Antimicrobial activity against Streptococcus pneumoniae 12 by time-kill analysis; summary of the method: as §3
Streptococcus pneumoniae [32] = test: Antimicrobial activity against Streptococcus pneumoniae 19A by agar dilution method; summary of the method: as §1
Streptococcus pneumoniae [33] = test: Antimicrobial activity against Streptococcus pneumoniae isolate 1055 by agar dilution method
Streptococcus pneumoniae [34] = test: Antimicrobial activity against Streptococcus pneumoniae 2 by time-kill analysis; summary of the method: as §3
Streptococcus pneumoniae [35] = test: Antimicrobial activity against Streptococcus pneumoniae isolate 2686 by agar dilution method; summary of the method: as §1
Streptococcus pneumoniae [36] = test: Antimicrobial activity against Streptococcus pneumoniae 11 by time-kill analysis; summary of the method: as §3
Streptococcus pneumoniae [37] = test: Antimicrobial activity against Streptococcus pneumoniae 5 by time-kill analysis; summary of the method: as §2
Streptococcus pneumoniae [38] = test: Antimicrobial activity against penicillin-resistant Streptococcus pneumoniae by agar dilution method; summary of the method: as §1
Streptococcus pneumoniae [39] = test: Antimicrobial activity against Streptococcus pneumoniae isolate 3374 by agar dilution method; summary of the method: as §1
Streptococcus pneumoniae [40] = test: Antimicrobial activity against Streptococcus pneumoniae 9 by time-kill analysis; summary of the method: as §2
Streptococcus pneumoniae [41] = test: Antimicrobial activity against Streptococcus pneumoniae isolate 3481 by agar dilution method; summary of the method: as §1
Streptococcus pneumoniae [42] = test: Antimicrobial activity against Streptococcus pneumoniae isolate 3455 by agar dilution method
Streptococcus pneumoniae [43] = test: Antimicrobial activity against Streptococcus pneumoniae isolate 1564 by agar dilution method
Streptococcus pneumoniae [44] = test: Antimicrobial activity against Streptococcus pneumoniae 10 by time-kill analysis; summary of the method: as §3
Streptococcus pneumoniae [45] = test: Antimicrobial activity against Streptococcus pneumoniae isolate 37 by agar dilution method; summary of the method: as §1
Streptococcus pneumoniae [46] = test: Antimicrobial activity against Streptococcus pneumoniae 4 by time-kill analysis; summary of the method: as §3
Streptococcus pneumoniae [47] = test: Antimicrobial activity against Streptococcus pneumoniae 6 by time-kill analysis; summary of the method: as §3

COCC1=C(C(=O)O)N2C(=O)[C@@H](NC(=O)/C(=N\OC)c3csc(N)n3)[C@H]2SC1 [CEFPODOXIME]
0.016 µg/mL: MIC (Streptococcus pneumoniae [34])
4 µg/mL: MIC (Streptococcus pneumoniae [4]) | MIC (Streptococcus pneumoniae [5]) | MIC (Streptococcus pneumoniae [6]) | MIC (Streptococcus pneumoniae [7]) | MIC (Streptococcus pneumoniae [15]) | MIC (Streptococcus pneumoniae [16]) | MIC (Streptococcus pneumoniae [17]) | MIC (Streptococcus pneumoniae [20]) | MIC (Streptococcus pneumoniae [22]) | MIC (Streptococcus pneumoniae [23]) | MIC (Streptococcus pneumoniae [25]) | MIC (Streptococcus pneumoniae [26]) | MIC (Streptococcus pneumoniae [27]) | MIC (Streptococcus pneumoniae [28]) | MIC (Streptococcus pneumoniae [29]) | MIC (Streptococcus pneumoniae [36]) | MIC50 (Streptococcus pneumoniae [38]) | MIC (Streptococcus pneumoniae [39]) | MIC (Streptococcus pneumoniae [41]) | MIC (Streptococcus pneumoniae [42]) | MIC (Streptococcus pneumoniae [45])
8 µg/mL: MIC (Streptococcus pneumoniae [8]) | MIC (Streptococcus pneumoniae [18]) | MIC (Streptococcus pneumoniae [21]) | MIC50 (Streptococcus pneumoniae [32]) | MIC90 (Streptococcus pneumoniae [32]) | MIC (Streptococcus pneumoniae [35]) | MIC (Streptococcus pneumoniae [37]) | MIC90 (Streptococcus pneumoniae [38]) | MIC (Streptococcus pneumoniae [46])
0.5 µg/mL: MIC (Streptococcus pneumoniae [3]) | MIC (Streptococcus pneumoniae [47])
0.03 µg/mL: MIC (Streptococcus pneumoniae [2]) | MIC (Streptococcus pneumoniae [24]) | MIC50 (Streptococcus pneumoniae [24])
0.25 µg/mL: MIC50 (Streptococcus pneumoniae [12]) | MIC (Streptococcus pneumoniae [40]) | MIC (Streptococcus pneumoniae [44])
1 µg/mL: MIC (Streptococcus pneumoniae [30])
0.06 µg/mL: MIC90 (Streptococcus pneumoniae [24])
32 µg/mL: MIC (Streptococcus pneumoniae [1]) | MIC (Streptococcus pneumoniae [43])
2 µg/mL: MIC (Streptococcus pneumoniae [9]) | MIC (Streptococcus pneumoniae [10]) | MIC (Streptococcus pneumoniae [11]) | MIC90 (Streptococcus pneumoniae [12]) | MIC (Streptococcus pneumoniae [13]) | MIC (Streptococcus pneumoniae [14]) | MIC (Streptococcus pneumoniae [19]) | MIC (Streptococcus pneumoniae [31]) | MIC (Streptococcus pneumoniae [33])

CC[C@H]1OC(=O)[C@H](C)[C@@H](O[C@H]2C[C@@](C)(OC)[C@@H](O)[C@H](C)O2)[C@H](C)[C@@H](O[C@@H]2O[C@H](C)C[C@H](N(C)C)[C@H]2O)[C@](C)(O)C[C@@H](C)CN(C)[C@H](C)[C@@H](O)[C@]1(C)O [AZITHROMYCIN]
0.03 µg/mL: MIC (Streptococcus pneumoniae [44])
0.06 µg/mL: MIC (Streptococcus pneumoniae [34]) | MIC (Streptococcus pneumoniae [40]) | MIC (Streptococcus pneumoniae [46]) | MIC (Streptococcus pneumoniae [47])
0.12 µg/mL: MIC (Streptococcus pneumoniae [31])
2 µg/mL: MIC (Streptococcus pneumoniae [8]) | MIC50 (Streptococcus pneumoniae [12]) | MIC (Streptococcus pneumoniae [18]) | MIC50 (Streptococcus pneumoniae [24])
0.125 µg/mL: MIC (Streptococcus pneumoniae [6]) | MIC (Streptococcus pneumoniae [11]) | MIC (Streptococcus pneumoniae [20]) | MIC50 (Streptococcus pneumoniae [38])
> 64 µg/mL: MIC (Streptococcus pneumoniae [1]) | MIC (Streptococcus pneumoniae [2]) | MIC (Streptococcus pneumoniae [4]) | MIC (Streptococcus pneumoniae [5]) | MIC (Streptococcus pneumoniae [7]) | MIC (Streptococcus pneumoniae [9]) | MIC (Streptococcus pneumoniae [10]) | MIC90 (Streptococcus pneumoniae [12]) | MIC (Streptococcus pneumoniae [13]) | MIC (Streptococcus pneumoniae [14]) | MIC (Streptococcus pneumoniae [16]) | MIC (Streptococcus pneumoniae [17]) | MIC (Streptococcus pneumoniae [19]) | MIC (Streptococcus pneumoniae [21]) | MIC (Streptococcus pneumoniae [22]) | MIC (Streptococcus pneumoniae [23]) | MIC90 (Streptococcus pneumoniae [24]) | MIC (Streptococcus pneumoniae [25]) | MIC (Streptococcus pneumoniae [26]) | MIC (Streptococcus pneumoniae [27]) | MIC (Streptococcus pneumoniae [28]) | MIC (Streptococcus pneumoniae [29]) | MIC (Streptococcus pneumoniae [30]) | MIC50 (Streptococcus pneumoniae [32]) | MIC90 (Streptococcus pneumoniae [32]) | MIC (Streptococcus pneumoniae [33]) | MIC (Streptococcus pneumoniae [35]) | MIC (Streptococcus pneumoniae [36]) | MIC (Streptococcus pneumoniae [37]) | MIC (Streptococcus pneumoniae [39]) | MIC (Streptococcus pneumoniae [41]) | MIC (Streptococcus pneumoniae [42]) | MIC (Streptococcus pneumoniae [43]) | MIC (Streptococcus pneumoniae [45])
4 µg/mL: MIC (Streptococcus pneumoniae [3]) | MIC (Streptococcus pneumoniae [15])
